Data reported in ChEMBL document CHEMBL3244051, “15,15-Ketals of natural prostaglandins and prostaglandin analogues. Synthesis and biological activities” (1978).
Active and inactive are the calls of the source. The rule behind the calls is not given here.

How the values were obtained:
[1] = system: Rattus norvegicus; experiment: Abortifacient activity in sc dosed early pregnant Wistar rat assessed as decrease in serum progesterone level administered in benzyl benzoate and castor oil on day 4 to day 7 of gestation measured on day 3, 5, 7 and 9 of gestation by RIA relative to PGF2alpha; assay type: functional
Outline: (§1)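 Female Wistar rats mated at proestrus; sperm in vaginal smear next day defines day 1 of gestation. Dosed sc in 0.2 mL oil (benzyl benzoate:castor oil 1:3) on days 4–7; 4 rats/group. Orbital plexus blood taken days 3, 5, 7, 9 for serum progesterone by RIA; rats killed day 9, uteri inspected for abortion.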

[2] = […] activity in rat uterus assessed as uterine contraction relative to PGF2alpha; assay type: functional
Outline: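 Isolated rat uterine horns held in salt solution matching extracellular fluid; contractions recorded isotonically as length change. One horn of each animal received test agent, the other the reference, in separate organ baths; n = 4 paired comparisons. Contraction height (mm) analysed by analysis of variance.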

[3] = system: Ileum; experiment: Contraction of guinea pig ileum relative to PGF2alpha; assay type: functional, Cavia porcellus
[4] = system: Rattus norvegicus; experiment: Abortifacient activity in sc dosed early pregnant Wistar rat assessed as decrease in serum progesterone level measured per animal administered in benzyl benzoate and castor oil on day 4 to day 7 of gestation measured on day 3, 5, 7 and 9 of gestation by RIA; assay type: functional; outline: as §1

With `CCCCCC1(/C=C/[C@@H]2[C@@H](C/C=C\CCCC(=O)OC)[C@@H](O)C[C@H]2O)OCCCO1` the “fold change (FC)” value [1] was under 0.3 and the “fold change (FC)” value [2] was under 0.1.

For `CCCCOC(=O)CCC/C=C\C[C@@H]1[C@@H](/C=C/C2(COc3ccccc3)OCCO2)[C@H](O)C[C@@H]1O`, the “fold change (FC)” value [1] was 30 and the “fold change (FC)” value [2] was 10.

With `NC(CO)(CO)CO.O=C(O)CCC/C=C\C[C@@H]1[C@@H](/C=C/C2(COc3ccccc3)OCCO2)[C@H](O)C[C@@H]1O` the “fold change (FC)” value [2] was over 10.

In the case of `CCCCCC1(/C=C/[C@@H]2[C@@H](C/C=C\CCCC(=O)O)[C@@H](O)C[C@H]2O)OCCO1`, the “fold change (FC)” value [1] is reported as 1 and the “fold change (FC)” value [2] is reported as 5.

With `COC(=O)CCC/C=C\C[C@@H]1[C@@H](CCC2(COc3ccccc3)OCCO2)[C@H](O)C[C@@H]1O` the “fold change (FC)” value [1] was 10 and the “fold change (FC)” value [2] was over 10.

In the case of `COC(=O)CCC/C=C\C[C@@H]1[C@@H](/C=C/C2(c3ccc(Cl)cc3)OCCO2)[C@H](O)C[C@@H]1O`, the “fold change (FC)” value [1] is reported as 10 and the “fold change (FC)” value [2] is reported as 10.

With `CCCCCC1(/C=C/[C@@H]2[C@@H](C/C=C\CCCC(=O)OC)[C@@H](O)C[C@H]2O)OCC(C)(C)CO1` the “fold change (FC)” value [1] was under 0.3 and the “fold change (FC)” value [2] was under 0.1.

With `O=C(O)CCC/C=C\C[C@@H]1[C@@H](/C=C/C2(COc3ccccc3)OCCO2)[C@H](O)C[C@@H]1O` [ETIPROSTON] the “fold change (FC)” value [1] was 10, the “fold change (FC)” value [2] was 10 and the “fold change (FC)” value [3] was 0.1.

With `COC(=O)CCC/C=C\C[C@@H]1[C@@H](/C=C/C2(COc3cccc(C(F)(F)F)c3)OCCO2)[C@H](O)C[C@@H]1O` the “fold change (FC)” value [1] was 10, the “fold change (FC)” value [2] was over 10 and the “fold change (FC)” value [3] was under 0.1.

Work on `CCCCC[C@H](O)/C=C/[C@@H]1[C@@H](C/C=C\CCCC(=O)O)[C@@H](O)C[C@H]1O` [DINOPROST] yielded an Activity [4] of 0.3 mg/day.

In the case of `O=C(O)CCC/C=C\C[C@@H]1[C@@H](/C=C/C2(COc3ccccc3)OCCO2)[C@H](O)C[C@@H]1O`, the Activity [1] is reported as “Active”.

With `CCCCCC1(CC[C@@H]2[C@@H](C/C=C\CCCC(=O)OC)[C@@H](O)C[C@H]2O)OCCO1` the “fold change (FC)” value [1] was under 0.3 and the “fold change (FC)” value [2] was 1.

In the case of `COC(=O)CCC/C=C\C[C@@H]1[C@@H](/C=C/C2(COc3ccccc3)OCCO2)[C@H](O)C[C@@H]1O`, the “fold change (FC)” value [1] is reported as 100, the “fold change (FC)” value [2] is reported as over 10 and the “fold change (FC)” value [3] is reported as under 0.1.

For `CCCCCC1(/C=C/[C@@H]2[C@@H](C/C=C\CCCC(=O)OC)[C@@H](O)C[C@H]2O)OCCO1`, the “fold change (FC)” value [1] was 1, the “fold change (FC)” value [2] was 5 and the “fold change (FC)” value [3] was 0.1.

In the case of `CCCCCC(/C=C/[C@@H]1[C@@H](C/C=C\CCCC(=O)OC)[C@@H](O)C[C@H]1O)(OC)OC`, the “fold change (FC)” value [1] is reported as under 0.1, the “fold change (FC)” value [2] is reported as 0.1 and the “fold change (FC)” value [3] is reported as under 0.1.

For `COC(=O)CCC/C=C\C[C@@H]1[C@@H](/C=C/C2(CCc3ccccc3)OCCO2)[C@H](O)C[C@@H]1O`, the “fold change (FC)” value [1] was 30 and the “fold change (FC)” value [2] was over 10.

For `COC(=O)CCC/C=C\C[C@@H]1[C@@H](/C=C/C2(COc3ccc(F)cc3)OCCO2)[C@H](O)C[C@@H]1O`, the “fold change (FC)” value [1] was 10 and the “fold change (FC)” value [2] was 10.
